Measurements: publication PMC3086766 (Bioconjugate chemistry, 2011)
Where “and” joins values, the source holds several entries; their conditions need not be identical. Identical values can stand only once.

How the values were obtained:
male ICR mice = experiment: In-vivo biodistribution study in mice; parameters: species or system mouse; conditions: for Blood uptake / Bone uptake / Brain uptake / Heart uptake / Kidney uptake / Liver uptake / Lung uptake / Muscle uptake / Pancreas uptake / Skin uptake / Spleen uptake: iv tail vein; for in vivo de-fluorination (from bone (femur) values): within 30 min post injection
In short: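 Normal male ICR mice (20–25 g), 6 per group, under isoflurane (1–2%, 1 L oxygen/min). Each received 25 μCi radiotracer in 0.15 mL saline via lateral tail vein. Killed by cardiac excision under anesthesia at 2 and 30 min. Organs weighed and gamma-counted. Percent dose per gram calculated against counts of 1.0% of initial dose, taken from 100-fold diluted injectate aliquots.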

[1] = biological target: AD plaques (β-amyloid plaques) in human brain tissue homogenates (Homo sapiens, UniProt P05067); experiment: In vitro competition binding assay against [18F]-AV-45 in AD brain homogenates
Chain of AD plaques (β-amyloid plaques) in human brain tissue homogenates (P05067 672-713 limits assumed): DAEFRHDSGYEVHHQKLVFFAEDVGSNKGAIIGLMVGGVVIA
In short: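 Gray matter from human Alzheimer's brain sections with plaques, homogenized in PBS pH 7.2 (20–50 μg per tube). Incubated with [18F]-AV-45 and competitor (10−5–10−10 M, serially diluted in PBS with 0.1% BSA) in 1 mL final, 37 °C for 120 min. IMPY 600 nM defined nonspecific binding. Bound and free separated by vacuum filtration. Ki by nonlinear regression; n = 5–6.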

Blood uptake (male ICR mice; 2 min post injection) | Bone uptake (male ICR mice; 2 min post injection) | Heart uptake (male ICR mice; 2 min post injection) | Kidney uptake (male ICR mice; 2 min post injection) | Liver uptake (male ICR mice; 2 min post injection) | Lung uptake (male ICR mice; 2 min post injection) | Muscle uptake (male ICR mice; 2 min post injection) | Pancreas uptake (male ICR mice; 2 min post injection) | Skin uptake (male ICR mice; 2 min post injection) | Spleen uptake (male ICR mice; 2 min post injection) | Blood uptake (male ICR mice; 30 min post injection) | Bone uptake (male ICR mice; 30 min post injection) | Heart uptake (male ICR mice; 30 min post injection) | Kidney uptake (male ICR mice; 30 min post injection) | Liver uptake (male ICR mice; 30 min post injection) | Lung uptake (male ICR mice; 30 min post injection) | Muscle uptake (male ICR mice; 30 min post injection) | Pancreas uptake (male ICR mice; 30 min post injection) | SMILES | Brain uptake (male ICR mice; 2 min post injection) | Brain uptake (male ICR mice; 30 min post injection) | also measured
9.34 ± 1.37 % dose/gram | 2.00 ± 0.33 % dose/gram | 13.1 ± 3.08 % dose/gram | 14.1 ± 2.85 % dose/gram | 22.2 ± 3.99 % dose/gram | 7.09 ± 1.37 % dose/gram | 1.32 ± 0.50 % dose/gram | 5.13 ± 1.08 % dose/gram | 0.79 ± 0.20 % dose/gram | 4.81 ± 1.18 % dose/gram | 4.94 ± 0.91 % dose/gram | 2.27 ± 0.41 % dose/gram | 3.72 ± 0.84 % dose/gram | 6.83 ± 1.93 % dose/gram | 19.1 ± 3.65 % dose/gram | 3.53 ± 0.38 % dose/gram | 1.56 ± 0.27 % dose/gram | 2.28 ± 0.48 % dose/gram | CNc1ccc(/C=C/c2ccc(OCCOCCOCCNC(=O)CO/N=C/c3ccc(OCCOCCOCCF)nc3)nc2)cc1 [[^18F]23, 2-((E)-(6-(2-(2-(2-fluoroethoxy)ethoxy)ethoxy)pyridin-3-yl)methyleneaminooxy)-N-(2-(2-(2-(5-((E)-4-(methylamino)styryl)pyridin-2-yloxy)ethoxy)ethoxy)ethyl)acetamide] | 1.69 % dose/gram and 1.69 ± 0.44 % dose/gram | 0.96 ± 0.16 % dose/gram | Skin uptake (male ICR mice; 30 min post injection): 1.50 ± 0.25 % dose/gram; Spleen uptake (male ICR mice; 30 min post injection): 3.57 ± 0.68 % dose/gram; in vivo de-fluorination (from bone (femur) values) (male ICR mice): very little de-fluorination; Ki [1]: 11.8 ± 3.06 nM
4.19 ± 1.04 % dose/gram | 1.76 ± 0.31 % dose/gram | 12.3 ± 1.79 % dose/gram | 15.4 ± 3.54 % dose/gram | 29.4 ± 5.09 % dose/gram | 3.70 ± 1.06 % dose/gram | 1.42 ± 0.46 % dose/gram | 3.32 ± 0.58 % dose/gram | 1.14 ± 0.44 % dose/gram | 3.11 ± 0.45 % dose/gram | 2.81 ± 0.22 % dose/gram | 1.62 ± 0.10 % dose/gram | 4.17 ± 0.61 % dose/gram | 7.78 ± 0.85 % dose/gram | 10.9 ± 1.17 % dose/gram | 2.43 ± 0.33 % dose/gram | 2.01 ± 0.21 % dose/gram | 2.22 ± 0.23 % dose/gram | CNc1ccc(/C=C/c2ccc(OCCOCCOCCOCCOCCOCCNC(=O)CO/N=C/c3ccc(OCCOCCOCCF)nc3)nc2)cc1 [[^18F]24, 2-((E)-(6-(2-(2-(2-fluoroethoxy)ethoxy)ethoxy)pyridin-3-yl)methyleneaminooxy)-N-(17-(5-((E)-4-(methylamino)styryl)pyridin-2-yloxy)-3,6,9,12,15-pentaoxaheptadecyl)acetamide] | 0.48 % dose/gram and 0.48 ± 0.12 % dose/gram | 0.92 % dose/gram and 0.92 ± 0.11 % dose/gram | Skin uptake (male ICR mice; 30 min post injection): 1.78 ± 0.13 % dose/gram; Spleen uptake (male ICR mice; 30 min post injection): 1.63 ± 0.19 % dose/gram; in vivo de-fluorination (from bone (femur) values) (male ICR mice): very little de-fluorination
